{"source": "paper PMC4363277", "about": "(Amino acids, 2015)", "tested_on": "B16/F1 melanoma cells", "assay": "Cytotoxicity in B16/F1 melanoma cells", "assay_type": "cell-based, murine", "details": "0.1 µM, 3 h incubation at 37 °C, MTT 5 days post treatment", "summary_of_the_method": "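B16/F1 cells at 150/well, overnight in CO2 incubator, washed with RPMI 1640, then exposed 3 h at 37 °C to 0.1 µM test compound in binding medium; controls kept in culture medium only. Washed, grown 5 days with medium changed every other day; MTT (0.5 mg/mL) 3 h at 37 °C, formazan dissolved in acidic isopropanol, A570 minus A630. Survival = treated/control absorbance × 100%.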"}
{"substance": "[Cys^3,4,10, D-Phe^7, Arg^11]α-MSH3–13 [(Arg^11)CCMSH]", "values": [{"measurement": "decrease of survival percentage versus untreated control cells", "value": 15, "unit": "%"}]}
